# CHO parental Ca: counter-screen for OX1R antagonists: effect in parental CHO cells | parental CHO-K1, ATP-induced calcium, Fluo-8 fluorescence | inhibition, % at 5.6 µM | 330,000 compounds, 0.63% hits;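 active means inhibition above that plate's mean sample inhibition plus 3 SD, cut at about 26% in these data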;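 further: 0% = ATP-challenged DMSO wells and 100% = DMSO wells without ATP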
#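 Measured by: calcium-sensitive Fluo-8 fluorescence / Test system: CHO parental line / Controls: ATP-challenged DMSO wells low, unchallenged DMSO wells high / Measure: % inhibition / Compound: single nominal dose of 5.6 µM per compound / Replicates: single well per compound, no replicates / Reagent: ATP as calcium-mobilizing challenge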
# TAAR1 antagonist: antagonists of human TAAR1; AID 624466; inhibition, % at 3 µM; CHO RD-HGA16 TAAR1, Fluo-8 calcium fluorescence, antagonist; 360,000 compounds, 1.5% hits; Q96RJ0;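 active means inhibition above a per-plate cutoff, the mean inhibition of test compounds on that plate plus 3 SD, cut at about 49% in these data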;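 further: 0% = DMSO plus EC80 beta-PEA response and 100% = DMSO alone without agonist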
#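 test system = CHO RD-HGA16 cells bearing hTAAR1 | replication = singlicate | controls = DMSO-only wells and EC80 β-PEA-stimulated wells | reagent = EC80 β-phenethylamine stimulus | read-out basis = percent inhibition of PEA-evoked calcium signal, max/basal emission ratio | schedule = seeding 17-24 h prior, 75-min 37 °C, 30-min RT dye loading | signal = kinetic Fluo-8 calcium fluorescence measurement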
# GPR7 antagonist: blocks human GPR7 receptor signaling; GPR7-expressing cells, fluorescence antagonist assay; inhibition, % at 4.4 µM; 290,000 compounds, 1.1% hits; AID 1861; in the data active means inhibition above about 16%, passing the limit was not always enough;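 further: cells stimulated with the agonist NPW; 0% = agonist with vehicle and 100% = vehicle without agonist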
# OX1R antag-1: blocks the human orexin 1 receptor. O43613. CHO/OX1R cells, Fluo-8 calcium fluorescence, orexin A. inhibition, % at 5 µM. 330,000 compounds, 0.43% hits;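 active means inhibition above its plate's threshold, mean inhibition of all tested compounds on the plate plus 3 SD, cut at about 37% in these data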;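 further: 0% = orexin A challenge wells and 100% = SB-334867-A antagonist wells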
# Target sequence (O43613 whole entry, looked up): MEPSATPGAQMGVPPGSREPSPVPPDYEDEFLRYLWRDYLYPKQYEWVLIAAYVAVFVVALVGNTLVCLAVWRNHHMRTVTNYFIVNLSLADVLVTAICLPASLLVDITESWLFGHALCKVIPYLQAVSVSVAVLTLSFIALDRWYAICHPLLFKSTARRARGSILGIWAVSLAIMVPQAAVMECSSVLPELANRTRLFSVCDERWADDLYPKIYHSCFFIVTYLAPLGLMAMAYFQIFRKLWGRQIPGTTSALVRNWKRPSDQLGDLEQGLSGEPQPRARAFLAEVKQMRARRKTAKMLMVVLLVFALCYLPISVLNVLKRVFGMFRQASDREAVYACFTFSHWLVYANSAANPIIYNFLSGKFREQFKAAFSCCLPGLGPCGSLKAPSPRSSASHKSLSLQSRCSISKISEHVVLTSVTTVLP
# OX1R antag-2: antagonists of human orexin 1 receptor (OX1R); OX1R-expressing cells, FRET antagonist read-out; inhibition, % at 6.6 µM; 330,000 compounds, 1.8% hits; in the data active means inhibition mostly above about 38%, no sharp cut-off; inactive means mostly below about 40%;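 further: 0% = agonist challenge alone and 100% = reference antagonist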
# TAAR1 agonist: human TAAR1 agonism; CHO RD-HGA16 TAAR1, Fluo-8 calcium fluorescence; vehicle wells 0%, saturating PEA agonist 100%; AID 624467; activation, % at 3 µM; 360,000 compounds, 0.99% hits; Q96RJ0;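 active means activation above the mean activation of all test compounds in the run plus 3 SD, cut at about 38% in these data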
#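 Repeats: no replicates (n 1) | Material: CHO-derived RD-HGA16 cells with stable Gα16 and human TAAR1 | Technique: Kinetic Fluo-8 calcium fluorescence | Schedule: 17-24 h seeding, 75 min 37 °C dye, 30 min RT | Evaluation: % activation from peak over basal fluorescence ratio, DMSO-to-PEA scaled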
# Numbers without * were called inactive; · = no result given. This is a sample that favours compounds with a hit; in the whole collection about 4.5% have one here.
SMILES,CHO parental Ca,TAAR1 antagonist,GPR7 antagonist,OX1R antag-1,OX1R antag-2,TAAR1 agonist
CC(=O)Nc1ccc(S(=O)(=O)Nc2ccc(-n3cnnn3)cc2)cc1,-3,8,·,4,2,1
O=C1OC(c2ccccc2)(N(Nc2ccccc2)c2ccccc2)c2ccccc21 (stereo not drawn),·,16,·,·,·,3
CC[C@@]1(O)C(=O)OCc2c1cc1n(c2=O)Cc2cc3c(N)cccc3nc2-1,-3,-18,·,-11,52,0
COc1ccc(OC)c(-c2csc(NC(=O)CSc3nnnn3C)n2)c1,-14,-11,·,-13,17,0
COc1ccc(C2C(C(C)=O)=C(C)N=c3s/c(=C\c4cc(C)n(C)c4C)c(=O)n32)c(OC)c1 (stereo not drawn),21,30,-6,22,8,41*
Cc1ccc(C(=O)OCC(=O)NC(=O)NCc2ccccc2)cc1C,4,50*,·,-8,1,30
O=c1[nH]c(/C=C\c2cccnc2)c([N+](=O)[O-])c(=O)[nH]1,5,0,-11,1,54*,13
O=[N+]([O-])c1ccc(Sc2nccn2Cc2ccccc2)c([N+](=O)[O-])c1,-15,-18,-7,-33,38*,2
S=C(SCc1nc(-c2ccc(Cl)cc2)no1)N1CCSCC1,·,-15,·,·,·,-1
CCOC(=O)C1=C(Cc2ccc(F)cc2)C(=O)c2ccccc2C1=O,-14,52*,-2,-13,21,31
O=C(NC(=S)Nc1cccc([N+](=O)[O-])c1)c1ccccc1,-21,-9,-2,-18,5,1
CCOC(=O)N1CCN(C(=O)C[C@@H]2C[C@@]3(C(=O)OC)CC(C)(C)CC=C3N(Cc3cccc4ccccc34)C2=O)CC1,·,-16,·,·,·,6
Nc1ccn([C@@H]2O[C@H](C(=O)N[C@H](Cc3ccccc3)C(=O)N[C@H]3CCCCNC3=O)[C@@H](O)[C@H]2O)c(=O)n1,·,-9,·,·,·,13
COc1ccc(C(=O)/C=C/c2ccccc2)c(OC)c1,-7,4,-7,2,33,0
Cc1cccc(C)c1NC(=O)CN(c1ccccn1)S(=O)(=O)c1ccc(F)cc1,-7,-2,-3,-11,-1,15
CO/N=C/c1ccc(N2CCN(C(=O)c3cccc(C(F)(F)F)c3)CC2)c([N+](=O)[O-])c1,12,54*,7,6,15,22
C=CCCC[C@H]1OC(=O)[C@H](C)NC(=O)[C@H](C(C)C)NC(=O)[C@@H]2CCCN2C(=O)[C@H](Cc2ccccc2)OC(=O)[C@@H](C(C)C)N(C)C(=O)[C@H](C(C)C)NC(=O)C1(C)C,·,-43,·,·,·,-3
COc1cc(CNCCc2ccccc2)cc(Cl)c1OCc1ccccc1,27,39,9,-17,5,40*
CC(=O)c1c(C)[nH]c(C(=O)CSc2ccc(F)cc2)c1C,33*,14,-10,14,18,6
O=C(/C=C/c1ccc(OCCCF)cc1)Nc1ccnc(-c2cccnc2)n1,-5,55*,2,-15,28,19
COc1cccc(-c2nn(C)c3sc(C(=O)NCc4ccc5c(c4)OCO5)cc23)c1,-8,-3,-2,-24,23,3
CC(NC(=O)Nc1nnc(C(F)(F)F)s1)(C(F)(F)F)C(F)(F)F,60*,2,11,51*,59*,8
CN1c2ccccc2C(C)(C)C12C=Cc1cc(O)ccc1O2 (stereo not drawn),56*,17,11,22,29,0
CCc1nc2ccc(C(=O)NCCN3CCOCC3)cn2c1N(C)Cc1ccc(OC)cc1,·,-1,·,·,·,1
CC1=NN(c2ccccc2)C(=O)/C1=C/C=C/C=C/N(C)C,2,6,1,9,73*,8
SMILES,CHO parental Ca,TAAR1 antagonist,GPR7 antagonist,OX1R antag-1,OX1R antag-2,TAAR1 agonist
C#CCOCCOCCOCCNc1nc(N2CCN(C(=O)CCCCCCCCCCNC(=O)[C@H]([C@@H](C)CC)n3cc(CCCCCN)nn3)CC2)nc(N2CCN(C(=O)CCCCCCCCCCNC(=O)[C@@H]([C@H](C)O)n3cc(C)nn3)CC2)n1,-4,·,·,-8,-23,·
O=C1C2CCCCN2C(=O)N1CCN1CCN(c2ccc([N+](=O)[O-])cc2)CC1 (stereo not drawn),-11,-6,-13,-16,39,1
COc1cc(F)cc(-c2ccc3c(c2)c(-c2cccs2)c(-c2cc(OC)cc(OC)c2)n3C)c1,-1,10,·,8,4,50*
Cc1nnc(SCC(=O)c2ccc(Cl)cc2)n(N)c1=O,10,-15,-4,7,50*,0
C=CCN(C)CC/C=C1\c2ccccc2CSc2ccccc21,-11,10,0,-14,12,26
C=CCCC(=O)N1C[C@H]2CCN(C)[C@H]2C[C@H]1c1ccccc1Br,·,-4,·,·,·,-1
N#C/C(=C/c1cccc(O)c1)C(=O)NCc1ccc(Cl)cc1,-21,-20,0,-16,6,13
O=C(CC1SC(N2CCOCC2)=NC1=O)Nc1cccc(C(F)(F)F)c1 (stereo not drawn),-17,-6,·,-11,-2,5
CCOC(=O)c1csc(-c2sccc2Br)n1,-8,-52,-5,-11,45*,3
COc1ccc(NC(=O)COC(=O)Cn2cnc3ccccc32)cc1,-4,-12,·,-7,1,4
O=C(c1ccc2c(=O)n(CCc3ccccc3)c(=O)[nH]c2c1)N1CCN(c2ccccc2)CC1,-21,·,-25,-22,21,·
O=C(OCc1cc(=O)n2c(n1)sc1ccccc12)c1ccc(O)cc1,-15,5,-11,-22,53*,5
CN(C)CCCNC(=O)c1c(N)[nH]c(C(=O)c2ccc(Br)cc2)c1-c1ccc(Br)cc1,·,-14,·,·,·,2
Cc1ccc(NC(=O)N(C2=NCC(C)S2)c2ccccc2)cc1 (stereo not drawn),-16,20,-14,-8,5,6
O=S(=O)(NCc1csc(-c2cccnc2)n1)c1ccc(Br)cc1,-20,-28,8,-11,38*,1
COc1ccc(C(=O)CSc2nnc(-c3cccs3)n2-c2ccccc2)cc1,-4,-5,7,-19,25,4
CC(=O)CC(=O)NC(=NC1CCCCC1)Nc1nc(C)cc(C)n1,2,-23,21*,-7,16,0
O=C(C[n+]1ccc(C(=O)c2ccccc2)cc1)Nc1ccccc1OC(F)F,-5,-3,·,-8,46*,2
Cc1ccc2nsnc2c1S(=O)(=O)NCc1ccc2c(c1)OCO2,2,-5,-3,-36,44*,9
COCCN(C(=O)CSc1nnc(-c2ccc(C)c(C)c2)o1)c1c(N)n(CC(C)C)c(=O)[nH]c1=O,-7,-30,·,-7,34,0
